Experimental data as given in ChEMBL document CHEMBL1914355, “Discovery of new orally active prostaglandin D2 receptor antagonists” (Bioorg Med Chem, 2011).
≈ marks a conversion by molar mass, not a printed value.

What was measured:
Prostacyclin receptor = Prostacyclin receptor (Homo sapiens, UniProt P43119); test: Displacement of [3H]Iloprost from human prostanoid IP receptor expressed in CHO cells after 30 mins by liquid scintillation counting; assay type: cell-based
In short: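 Membranes from CHO cells stably expressing hIP were incubated with 5.0 nM [³H]iloprost and graded compound concentrations in 50 mM Tris-HCl (1 mM EDTA, 10 mM MgCl₂, pH 7.5) for 30 min at room temperature. Filters (GF/B) were washed with ice-cold Tris/NaCl pH 7.5, dried 60 min at 60 °C, and counted. Nonspecific binding used excess unlabeled iloprost. Ki = IC50/(1+[L]/Kd).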

[1] = Kinetic solubility of the compound; assay type: physicochemical; settings: read-out: Kinetic_solubility
[2] = target: T1, Prostaglandin D2 receptor (Homo sapiens, UniProt Q13258); test: Antagonist activity at prostanoid DP receptor in human platelet rich plasma assessed as inhibition of PGD2-induced intracellular cAMP production after 10 mins by enzyme immunoassay; assay type: functional, cell-based; settings: in the assay text read “after 15 mins” for “after 10 mins”
T1 sequence (Q13258 whole entry): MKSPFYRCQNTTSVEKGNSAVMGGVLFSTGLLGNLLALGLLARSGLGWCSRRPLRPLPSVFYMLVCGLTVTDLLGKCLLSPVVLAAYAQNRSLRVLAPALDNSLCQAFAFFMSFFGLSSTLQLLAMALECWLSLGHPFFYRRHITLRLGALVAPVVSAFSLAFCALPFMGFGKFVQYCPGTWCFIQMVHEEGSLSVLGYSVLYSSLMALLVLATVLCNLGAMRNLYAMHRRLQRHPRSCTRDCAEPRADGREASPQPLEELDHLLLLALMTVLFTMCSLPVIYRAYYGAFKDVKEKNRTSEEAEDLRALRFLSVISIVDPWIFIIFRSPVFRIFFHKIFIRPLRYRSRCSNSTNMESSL
In short: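 Human PRP with EDTA (~10 mmol/L) was spun at 1500 G for 15 min. Platelets were resuspended in PPP at 5.0 × 10⁵/µL with IBMX (8 mmol/L final) and an EP3 antagonist, then held 5 min at 37 °C. Compound was added for 10 min at 37 °C, then PGD₂ (3 µmol/L final) for 15 min. TCA stop, tri-n-octylamine extraction, cAMP EIA. IC50 derived from inhibition ratio.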

[3] = target: T2, Prostaglandin D2 receptor (Mus musculus, UniProt P70263); test: Displacement of [3H]-PGD2 from mouse DP receptor expressed in CHO cells after 20 mins by liquid scintillation counting; assay type: cell-based
T2 sequence (P70263 whole entry): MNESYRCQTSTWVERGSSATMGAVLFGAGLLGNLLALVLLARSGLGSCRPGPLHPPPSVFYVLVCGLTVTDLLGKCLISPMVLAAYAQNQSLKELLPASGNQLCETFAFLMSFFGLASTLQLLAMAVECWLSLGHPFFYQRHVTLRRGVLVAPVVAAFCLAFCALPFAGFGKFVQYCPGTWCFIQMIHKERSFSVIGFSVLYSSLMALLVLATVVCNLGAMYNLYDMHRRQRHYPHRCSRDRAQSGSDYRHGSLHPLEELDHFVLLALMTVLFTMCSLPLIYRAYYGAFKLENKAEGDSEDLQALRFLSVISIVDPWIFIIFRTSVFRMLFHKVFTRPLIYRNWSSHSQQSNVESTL
In short: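 CHO-mDP membranes were incubated with 2.5 nM [³H]PGD₂ and graded compound concentrations in 25 mM HEPES-NaOH (1 mM EDTA, 5 mM MgCl₂, 10 mM MnCl₂, pH 7.4) for 20 min at room temperature. Bound ligand was collected on GF/B filters and washed with ice-cold Tris/NaCl/0.01% BSA, pH 7.4. Nonspecific binding was defined with excess unlabeled PGD₂. IC50 came from the regression curve; Ki = IC50/(1+[L]/Kd).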

[4] = target: T2, Prostaglandin D2 receptor; test: Antagonist activity at mouse prostanoid DP receptor expressed in CHO cells assessed as inhibition of PGD2-induced intracellular cAMP production after 10 mins by enzyme immunoassay; assay type: functional, cell-based
In short: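 CHO cells expressing mDP seeded at 1 × 10⁵ cells/well and grown 2 days. They were rinsed and preincubated ~10 min at 37 °C in MEM with 2 µM diclofenac, then ~10 min in assay medium (MEM, 0.1% BSA, 1 mM IBMX, 2 µM diclofenac). Compound plus 10 nM PGD₂ was added for 10 min at 37 °C. TCA stop, tri-n-octylamine/chloroform extraction, cAMP by EIA. IC50 taken from % of maximal cAMP rise without compound.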

Chain of Prostacyclin receptor (P43119 whole entry): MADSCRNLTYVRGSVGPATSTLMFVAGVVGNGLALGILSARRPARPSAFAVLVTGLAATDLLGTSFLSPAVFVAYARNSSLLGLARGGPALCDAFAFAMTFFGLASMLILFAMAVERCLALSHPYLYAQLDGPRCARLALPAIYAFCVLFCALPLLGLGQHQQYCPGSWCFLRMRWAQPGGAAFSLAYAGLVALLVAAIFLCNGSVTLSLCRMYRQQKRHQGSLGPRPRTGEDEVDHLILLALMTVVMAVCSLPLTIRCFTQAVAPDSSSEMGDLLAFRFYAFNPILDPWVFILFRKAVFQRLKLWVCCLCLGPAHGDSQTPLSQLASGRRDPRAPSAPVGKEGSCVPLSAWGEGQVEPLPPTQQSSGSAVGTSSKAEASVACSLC

SMILES | Ki (Prostacyclin receptor) [nM] | solubility kinetic [1] [µg/mL] | IC50 [2] [nM] | Ki [3] [nM] | IC50 [4] [nM]
CN1C[C@@H](COc2ccc(C(=O)Nc3cccc(CC(=O)O)c3)c(Cl)c2)Oc2ccccc21 | 2700 | – | – | – | –
Cc1cc(OC[C@@H]2CN(C)c3ccccc3O2)ccc1C(=O)Nc1cc(CC(=O)O)ccc1Cl | 1800 | 129 (≈ 268 µM) | – | – | –
Cc1cc(OC[C@@H]2CN(C)c3ccccc3O2)ccc1C(=O)Nc1cc(CC(=O)O)ccc1F | > 10000 | – | – | – | –
Cc1ccc(CC(=O)O)cc1NC(=O)c1ccc(OC[C@@H]2CN(C)c3ccccc3O2)cc1Cl | 1400 | – | – | – | –
CN1C[C@@H](COc2ccc(C(=O)Nc3cc(CC(=O)O)ccc3Cl)c(Cl)c2)Oc2ccccc21 | – | – | > 50 | – | –
CN1C[C@@H](COc2ccc(C(=O)n3ccc4c(CC(=O)O)cccc43)cc2)Oc2ccccc21 | 2500 | – | – | 1700 | –
Cc1c(OC[C@@H]2CN(C)c3ccccc3O2)ccc(C(=O)Nc2cccc(CC(=O)O)c2)c1C | > 10000 | – | – | – | 22
Cc1cc(C(=O)Nc2cccc(CC(=O)O)c2)c(C)cc1OC[C@@H]1CN(C)c2ccccc2O1 | > 10000 | – | – | – | 28
Cc1cc(OC[C@@H]2CN(C)c3ccccc3O2)cc(C)c1C(=O)Nc1cccc(CC(=O)O)c1 | > 10000 | – | – | – | 3.5
Cc1ccc(CC(=O)O)cc1NC(=O)c1ccc(OC[C@@H]2CN(C)c3ccccc3O2)c(C)c1C | 5200 | – | – | – | 12
Cc1ccc(CC(=O)O)cc1NC(=O)c1cc(C)c(OC[C@@H]2CN(C)c3ccccc3O2)cc1C | 2600 | – | – | – | 5.7
Cc1ccc(CC(=O)O)cc1NC(=O)c1c(C)cc(OC[C@@H]2CN(C)c3ccccc3O2)cc1C | > 10000 | – | – | – | 4.8
Cc1c(OC[C@@H]2CN(C)c3ccccc3O2)ccc(C(=O)Nc2cc(CC(=O)O)ccc2Cl)c1C | 3500 | – | – | 28 | 54
